Experimental data: ChEMBL document CHEMBL1121403, “Synthesis and mutagenicity of A-ring reduced analogues of 7,12-dimethylbenz[a]anthracene” (1980)

Key:
Salmonella typhimurium [1] = test: Mutagenic activity by measuring net reverent colonies per 10 ug of compound with Salmonella Typhimurium (TA1537 strain) in absence of S9 fraction; assay type: functional, Salmonella enterica subsp. enterica serovar Typhimurium
Method in brief: (§1)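 Frame-shift strain TA1537 in Ames soft-agar plating with doses given in Me2SO, tested at up to 15 or 10 μg/plate with and without S-9 (PCB-induced rat liver, 20 μL/plate). Duplicate plates per dose, triplicate spontaneous. Scored mutagenic if reversion was dose-dependent and at least twice spontaneous. Values were normalized to net revertants per 10 μg.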

Salmonella typhimurium [2] = test: Mutagenic activity by measuring net reverent colonies per 10 ug of compound with Salmonella Typhimurium (TA 100 strain) in absence of S9 fraction; assay type: functional, Salmonella enterica subsp. enterica serovar Typhimurium
Method in brief: (§2)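 Standard Ames soft-agar plating with doses given in Me2SO. Five or more doses from 1 to ≥10 μg/plate were tested with and without S-9 mix from PCB-induced rat liver, at 20 μL S-9/plate from a common pool. Duplicate plates per dose, triplicate for spontaneous revertants. 2-Aminoanthracene served as activation control. Net revertants per 10 μg came from regression of the linear dose-response portion.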

Salmonella typhimurium [3] = test: Mutagenic activity by measuring net reverent colonies per 10 ug of compound with Salmonella Typhimurium (TA 98 strain) in presence of S9 fraction; assay type: functional, Salmonella enterica subsp. enterica serovar Typhimurium; method in brief: as §2
Salmonella typhimurium [4] = test: Mutagenic activity by measuring net reverent colonies per 10 ug of compound with Salmonella Typhimurium (TA 100 strain) in presence of S9 fraction; assay type: functional, Salmonella enterica subsp. enterica serovar Typhimurium; method in brief: as §2
Salmonella typhimurium [5] = test: Mutagenic activity by measuring net reverent colonies per 10 ug of compound with Salmonella Typhimurium (TA1537 strain) in presence of S9 fraction; assay type: functional, Salmonella enterica subsp. enterica serovar Typhimurium; method in brief: as §1
Salmonella typhimurium [6] = test: Mutagenic activity by measuring net reverent colonies per 10 ug of compound with Salmonella Typhimurium (TA 98 strain) in absence of S9 fraction; assay type: functional, Salmonella enterica subsp. enterica serovar Typhimurium; method in brief: as §2
Salmonella typhimurium [7] = test: Mutagenic activity by measuring net reverent colonies per 10 ug of compound with Salmonella Typhimurium (TA1537 strain) in absence of S9 fraction; - indicates no mutagenic response; assay type: functional, organism-based; conditions: Salmonella enterica subsp. enterica serovar Typhimurium; method in brief: as §1
Salmonella typhimurium [8] = test: Mutagenic activity by measuring net reverent colonies per 10 ug of compound with Salmonella Typhimurium (TA 100 strain) in absence of S9 fraction; - indicates no mutagenic response; assay type: functional, organism-based; conditions: Salmonella enterica subsp. enterica serovar Typhimurium; method in brief: as §2
Salmonella typhimurium [9] = test: Mutagenic activity by measuring net reverent colonies per 10 ug of compound with Salmonella Typhimurium (TA 98 strain) in absence of S9 fraction; - indicates no mutagenic response; assay type: functional, organism-based; conditions: Salmonella enterica subsp. enterica serovar Typhimurium; method in brief: as §2
Salmonella typhimurium [10] = test: Mutagenic activity by measuring net reverent colonies per 10 ug of compound with Salmonella Typhimurium (TA1537 strain) in presence of S9 fraction; - indicates no mutagenic response; assay type: functional, organism-based; conditions: Salmonella enterica subsp. enterica serovar Typhimurium; method in brief: as §1

Compound	Activity (Salmonella typhimurium [1])	Activity (Salmonella typhimurium [2])	Activity (Salmonella typhimurium [3])	Activity (Salmonella typhimurium [4])	Activity (Salmonella typhimurium [5])	Activity (Salmonella typhimurium [6])	Activity (Salmonella typhimurium [7])	Activity (Salmonella typhimurium [8])	Activity (Salmonella typhimurium [9])	Activity (Salmonella typhimurium [10])
Cc1c2ccccc2c(C)c2c3c(ccc12)CCCC3	42	173	78	270	7	47	–	–	–	–
Cc1c2ccccc2c(C)c2c1ccc1ccccc12	–	–	58	489	15	–	Not toxic	Not toxic	Not toxic	–
Cc1c2ccccc2c(C)c2c3c(ccc12)C=CCC3	–	58	25	69	–	146	Not toxic	–	–	Not toxic
